{"source": "ChEMBL document CHEMBL4334458", "about": "“Design, synthesis and antibacterial evaluation of novel 15-membered 11a-azahomoclarithromycin derivatives with the 1, 2, 3-triazole side chain” (Eur J Med Chem, 2019)", "key": {"Staphylococcus aureus [1]": {"system": "Staphylococcus aureus", "test": "Ratio of MBC to MIC for erythromycin-susceptible Staphylococcus aureus ATCC 25923", "format": "functional"}, "Pseudomonas aeruginosa": {"system": "Pseudomonas aeruginosa", "test": "Antibacterial activity against penicillin-susceptible Pseudomonas aeruginosa ATCC 27853 incubated for 24 hrs by broth dilution method", "format": "functional", "conditions": "ATCC 27853, 24 h", "method_in_brief": "(§1)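 CLSI broth microdilution in cation-adjusted Mueller-Hinton broth. Twofold dilutions spanned 0.25–128 or 0.5–256 µg/mL, with CAM and AZM as controls. Log-phase bacteria were added and incubated 24 h at 37 °C. MIC was read by turbidity as the concentration of the last clear well.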"}, "Streptococcus pyogenes [2]": {"system": "Streptococcus pyogenes", "test": "Antibacterial activity against erythromycin-susceptible Streptococcus pyogenes 1 clinical isolate incubated for 24 hrs by broth dilution method", "format": "functional", "method_in_brief": "as §1"}, "Streptococcus pyogenes [3]": {"system": "Streptococcus pyogenes", "test": "Antibacterial activity against erythromycin-resistant Streptococcus pyogenes 2 clinical isolate incubated for 24 hrs by broth dilution method", "format": "functional"}, "[4]": {"test": "Cytotoxicity against human MCF7 cells assessed as viable cells at 64 to 128 ug/ml incubated for 24 hrs by MTT assay relative to control", "format": "cell-based", "conditions": "read-out: Activity", "method_in_brief": "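MCF-7 cells were seeded at 10^4 cells/well and allowed to settle overnight. Compound was added for 24 h, with CAM as control and DMSO as vehicle control. MTT (5 mg/mL stock) was then added for 4 h at 37 °C, formazan dissolved in DMSO for 10 min, and absorbance read at 570 nm. Read-out was percent viable cells.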"}, "Staphylococcus aureus [5]": {"system": "Staphylococcus aureus", "test": "Antibacterial activity against methicillin-resistant Staphylococcus aureus ATCC 43300 incubated for 24 hrs by broth dilution method", "format": "functional", "conditions": "ATCC 43300, 24 h"}, "Streptococcus pneumoniae [6]": {"system": "Streptococcus pneumoniae", "test": "Antibacterial activity against erythromycin-resistant Streptococcus pneumoniae AB11 expressing the ermB and mefA incubated for 24 hrs by broth dilution method", "format": "functional"}, "Streptococcus pneumoniae [7]": {"system": "Streptococcus pneumoniae", "test": "Antibacterial activity against erythromycin-resistant Streptococcus pneumoniae B1 expressing the ermB incubated for 24 hrs by broth dilution method", "format": "functional"}, "Staphylococcus aureus [8]": {"system": "Staphylococcus aureus", "test": "Antibacterial activity against penicillin-resistant Staphylococcus aureus ATCC 31007 incubated for 24 hrs by broth dilution method", "format": "functional", "conditions": "ATCC 31007, 24 h"}, "Staphylococcus aureus [9]": {"system": "Staphylococcus aureus", "test": "Antibacterial activity against erythromycin-susceptible Staphylococcus aureus ATCC 25923 incubated for 24 hrs by broth dilution method", "format": "functional", "conditions": "ATCC 25923, 24 h", "method_in_brief": "as §1"}, "Staphylococcus aureus [10]": {"system": "Staphylococcus aureus", "test": "Bactericidal activity against erythromycin-susceptible Staphylococcus aureus ATCC 25923 incubated for 24 hrs followed by re-plating on tryptic soy agar plates for 24 hrs by broth microdilution assay", "format": "functional", "conditions": "ATCC 25923, 24 h", "method_in_brief": "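Built on the broth microdilution MIC set-up (CAMH, 24 h, 37 °C). After 24 h, contents of clear wells were plated on tryptic soy agar and incubated 24 h at 37 °C. MBC was taken as the lowest concentration giving no colonies.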"}, "Escherichia coli": {"system": "Escherichia coli", "test": "Antibacterial activity against penicillin-susceptible Escherichia coli ATCC 25922 incubated for 24 hrs by broth dilution method", "format": "functional", "conditions": "ATCC 25922, 24 h", "method_in_brief": "as §1"}, "Bacillus subtilis": {"system": "Bacillus subtilis", "test": "Antibacterial activity against penicillin-susceptible Bacillus subtilis ATCC 9372 incubated for 24 hrs by broth dilution method", "format": "functional", "conditions": "ATCC 9372, 24 h", "method_in_brief": "as §1"}}}
{"smiles": "CO[C@]1(C)C[C@@H](C)[C@H](O)[C@H](C)CN(C)C[C@H](COCc2cn(-c3ccccc3)nn2)OC(=O)[C@H](C)[C@@H](O[C@H]2C[C@@](C)(OC)[C@@H](O)[C@H](C)O2)[C@H](C)[C@H]1O[C@@H]1O[C@H](C)C[C@H](N(C)C)[C@H]1O", "values": [{"measurement": "Ratio", "setting": "Staphylococcus aureus [1]", "value": ">512"}, {"measurement": "MIC", "setting": "Pseudomonas aeruginosa", "value": 16, "unit": "µg/mL"}, {"measurement": "MIC", "setting": "Streptococcus pyogenes [2]", "value": 0.25, "unit": "µg/mL"}, {"measurement": "MIC", "setting": "Streptococcus pyogenes [3]", "value": 128, "unit": "µg/mL"}, {"measurement": "viability at 24 h", "setting": "[4]", "value": 60, "unit": "%"}, {"measurement": "MIC", "setting": "Staphylococcus aureus [5]", "value": "> 256", "unit": "µg/mL"}, {"measurement": "MIC", "setting": "Streptococcus pneumoniae [6]", "value": 128, "unit": "µg/mL"}, {"measurement": "MIC", "setting": "Streptococcus pneumoniae [7]", "value": "> 256", "unit": "µg/mL"}, {"measurement": "MIC", "setting": "Staphylococcus aureus [8]", "value": "> 256", "unit": "µg/mL"}, {"measurement": "MIC", "setting": "Staphylococcus aureus [9]", "value": "≤ 0.25", "unit": "µg/mL"}, {"measurement": "MBC", "setting": "Staphylococcus aureus [10]", "value": 128, "unit": "µg/mL"}, {"measurement": "MIC", "setting": "Escherichia coli", "value": 64, "unit": "µg/mL"}, {"measurement": "MIC", "setting": "Bacillus subtilis", "value": "≤ 0.25", "unit": "µg/mL"}]}
{"smiles": "CO[C@]1(C)C[C@@H](C)[C@H](O)[C@H](C)CN(C)[C@H](Cn2cc(-c3ccccn3)nn2)COC(=O)[C@H](C)[C@@H](O[C@H]2C[C@@](C)(OC)[C@@H](O)[C@H](C)O2)[C@H](C)[C@H]1O[C@@H]1O[C@H](C)C[C@H](N(C)C)[C@H]1O", "values": [{"measurement": "MIC", "setting": "Pseudomonas aeruginosa", "value": 64, "unit": "µg/mL"}, {"measurement": "MIC", "setting": "Streptococcus pyogenes [2]", "value": 4, "unit": "µg/mL"}, {"measurement": "MIC", "setting": "Streptococcus pyogenes [3]", "value": 256, "unit": "µg/mL"}, {"measurement": "MIC", "setting": "Staphylococcus aureus [5]", "value": 256, "unit": "µg/mL"}, {"measurement": "MIC", "setting": "Streptococcus pneumoniae [6]", "value": 128, "unit": "µg/mL"}, {"measurement": "MIC", "setting": "Streptococcus pneumoniae [7]", "value": 256, "unit": "µg/mL"}, {"measurement": "MIC", "setting": "Staphylococcus aureus [8]", "value": 256, "unit": "µg/mL"}, {"measurement": "MIC", "setting": "Staphylococcus aureus [9]", "value": 16, "unit": "µg/mL"}, {"measurement": "MIC", "setting": "Escherichia coli", "value": 64, "unit": "µg/mL"}, {"measurement": "MIC", "setting": "Bacillus subtilis", "value": 32, "unit": "µg/mL"}]}
{"smiles": "CCc1ccc(-n2cc(COC[C@H]3CN(C)C[C@@H](C)[C@@H](O)[C@H](C)C[C@@](C)(OC)[C@H](O[C@@H]4O[C@H](C)C[C@H](N(C)C)[C@H]4O)[C@@H](C)[C@H](O[C@H]4C[C@@](C)(OC)[C@@H](O)[C@H](C)O4)[C@@H](C)C(=O)O3)nn2)cc1", "values": [{"measurement": "MIC", "setting": "Pseudomonas aeruginosa", "value": 16, "unit": "µg/mL"}, {"measurement": "MIC", "setting": "Streptococcus pyogenes [2]", "value": 0.5, "unit": "µg/mL"}, {"measurement": "MIC", "setting": "Streptococcus pyogenes [3]", "value": 64, "unit": "µg/mL"}, {"measurement": "MIC", "setting": "Staphylococcus aureus [5]", "value": 128, "unit": "µg/mL"}, {"measurement": "MIC", "setting": "Streptococcus pneumoniae [6]", "value": 32, "unit": "µg/mL"}, {"measurement": "MIC", "setting": "Streptococcus pneumoniae [7]", "value": 128, "unit": "µg/mL"}, {"measurement": "MIC", "setting": "Staphylococcus aureus [8]", "value": 128, "unit": "µg/mL"}, {"measurement": "MIC", "setting": "Staphylococcus aureus [9]", "value": 0.5, "unit": "µg/mL"}, {"measurement": "MIC", "setting": "Escherichia coli", "value": 64, "unit": "µg/mL"}, {"measurement": "MIC", "setting": "Bacillus subtilis", "value": "≤ 0.25", "unit": "µg/mL"}]}
{"smiles": "CO[C@]1(C)C[C@@H](C)[C@H](O)[C@H](C)CN(C)C[C@@H](Cn2cc(-c3ccc(F)cc3)nn2)OC(=O)[C@H](C)[C@@H](O[C@H]2C[C@@](C)(OC)[C@@H](O)[C@H](C)O2)[C@H](C)[C@H]1O[C@@H]1O[C@H](C)C[C@H](N(C)C)[C@H]1O", "values": [{"measurement": "MIC", "setting": "Pseudomonas aeruginosa", "value": 32, "unit": "µg/mL"}, {"measurement": "MIC", "setting": "Streptococcus pyogenes [2]", "value": 0.25, "unit": "µg/mL"}, {"measurement": "MIC", "setting": "Streptococcus pyogenes [3]", "value": 64, "unit": "µg/mL"}, {"measurement": "MIC", "setting": "Staphylococcus aureus [5]", "value": 128, "unit": "µg/mL"}, {"measurement": "MIC", "setting": "Streptococcus pneumoniae [6]", "value": 16, "unit": "µg/mL"}, {"measurement": "MIC", "setting": "Streptococcus pneumoniae [7]", "value": 64, "unit": "µg/mL"}, {"measurement": "MIC", "setting": "Staphylococcus aureus [8]", "value": 128, "unit": "µg/mL"}, {"measurement": "MIC", "setting": "Staphylococcus aureus [9]", "value": 0.5, "unit": "µg/mL"}, {"measurement": "MIC", "setting": "Escherichia coli", "value": 32, "unit": "µg/mL"}, {"measurement": "MIC", "setting": "Bacillus subtilis", "value": 0.5, "unit": "µg/mL"}]}
{"smiles": "CO[C@]1(C)C[C@@H](C)[C@H](O)[C@H](C)CN(C)C[C@H](Cn2cc(-c3ccc(Cl)cc3)nn2)OC(=O)[C@H](C)[C@@H](O[C@H]2C[C@@](C)(OC)[C@@H](O)[C@H](C)O2)[C@H](C)[C@H]1O[C@@H]1O[C@H](C)C[C@H](N(C)C)[C@H]1O", "values": [{"measurement": "MIC", "setting": "Pseudomonas aeruginosa", "value": 64, "unit": "µg/mL"}, {"measurement": "MIC", "setting": "Streptococcus pyogenes [2]", "value": 0.12, "unit": "µg/mL"}, {"measurement": "MIC", "setting": "Streptococcus pyogenes [3]", "value": 64, "unit": "µg/mL"}, {"measurement": "MIC", "setting": "Staphylococcus aureus [5]", "value": 128, "unit": "µg/mL"}, {"measurement": "MIC", "setting": "Streptococcus pneumoniae [6]", "value": 128, "unit": "µg/mL"}, {"measurement": "MIC", "setting": "Streptococcus pneumoniae [7]", "value": 128, "unit": "µg/mL"}, {"measurement": "MIC", "setting": "Staphylococcus aureus [8]", "value": 128, "unit": "µg/mL"}, {"measurement": "MIC", "setting": "Staphylococcus aureus [9]", "value": 2, "unit": "µg/mL"}, {"measurement": "MIC", "setting": "Escherichia coli", "value": 32, "unit": "µg/mL"}, {"measurement": "MIC", "setting": "Bacillus subtilis", "value": 1, "unit": "µg/mL"}]}
{"smiles": "CO[C@]1(C)C[C@@H](C)[C@H](O)[C@H](C)CN(C)C[C@H](Cn2cc(-c3ccc(F)cc3)nn2)OC(=O)[C@H](C)[C@@H](O[C@H]2C[C@@](C)(OC)[C@@H](O)[C@H](C)O2)[C@H](C)[C@H]1O[C@@H]1O[C@H](C)C[C@H](N(C)C)[C@H]1O", "values": [{"measurement": "MIC", "setting": "Pseudomonas aeruginosa", "value": 64, "unit": "µg/mL"}, {"measurement": "MIC", "setting": "Streptococcus pyogenes [2]", "value": 0.25, "unit": "µg/mL"}, {"measurement": "MIC", "setting": "Streptococcus pyogenes [3]", "value": 64, "unit": "µg/mL"}, {"measurement": "MIC", "setting": "Staphylococcus aureus [5]", "value": 256, "unit": "µg/mL"}, {"measurement": "MIC", "setting": "Streptococcus pneumoniae [6]", "value": 256, "unit": "µg/mL"}, {"measurement": "MIC", "setting": "Streptococcus pneumoniae [7]", "value": 256, "unit": "µg/mL"}, {"measurement": "MIC", "setting": "Staphylococcus aureus [8]", "value": 256, "unit": "µg/mL"}, {"measurement": "MIC", "setting": "Staphylococcus aureus [9]", "value": 2, "unit": "µg/mL"}, {"measurement": "MIC", "setting": "Escherichia coli", "value": 32, "unit": "µg/mL"}, {"measurement": "MIC", "setting": "Bacillus subtilis", "value": 2, "unit": "µg/mL"}]}
